PglD DTNB: inhibitors of Campylobacter jejuni PglD acetyltransferase; purified PglD enzyme, DTNB colorimetric CoA detection; inhibition, % at 12.5 µM; 360,000 tested, 0.098% active; AID 602405; in the data active = inhibition above about 16%, passing the limit was not always enough
E-sel inducer: induces E-selectin expression in human endothelial cells | HUVEC E-selectin immunofluorescence imaging; normalized: neutral wells 0, TNF-alpha wells 100 | 260,000 tested, 0.37% active | AID 686992 | P16581 | activation, % at 7.58 µM;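 active = mean E-selectin-positive cell signal at least 10% of the positive control, reached in at least 60% of replicates, without over 20% cell loss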
Target sequence (P16581 whole entry, looked up): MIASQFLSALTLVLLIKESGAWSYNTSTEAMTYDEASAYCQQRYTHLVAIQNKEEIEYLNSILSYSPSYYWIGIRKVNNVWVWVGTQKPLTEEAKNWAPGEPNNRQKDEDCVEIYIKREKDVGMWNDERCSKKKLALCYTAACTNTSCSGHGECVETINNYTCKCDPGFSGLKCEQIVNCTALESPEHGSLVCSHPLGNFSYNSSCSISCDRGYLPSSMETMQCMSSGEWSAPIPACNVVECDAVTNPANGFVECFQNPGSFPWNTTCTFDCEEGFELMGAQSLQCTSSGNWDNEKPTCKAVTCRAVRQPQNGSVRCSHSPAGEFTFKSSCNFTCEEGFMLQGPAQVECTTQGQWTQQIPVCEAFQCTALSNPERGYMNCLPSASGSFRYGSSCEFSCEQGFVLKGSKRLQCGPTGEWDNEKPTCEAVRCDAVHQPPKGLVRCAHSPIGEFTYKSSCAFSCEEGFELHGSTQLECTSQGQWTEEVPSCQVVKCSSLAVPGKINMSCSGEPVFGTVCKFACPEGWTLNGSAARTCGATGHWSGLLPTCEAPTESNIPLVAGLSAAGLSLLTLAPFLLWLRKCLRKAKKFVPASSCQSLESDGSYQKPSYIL
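System: HUVEC, human umbilical vein endothelial cells; quantity: 3,000 cells/well; buffer or medium: EGM-2 medium, gelatin-coated wells; dosing: single-point compound dose; detection: immunofluorescence imaging; evaluation: % PE-positive cells; benchmarks: TNF-alpha, DMSO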
RAD54 branch: blocks human RAD54 Holliday junction branch migration | AID 602329 | FAM/BHQ fluorescence | inhibition, % at 10.4 µM | 360,000 tested, 0.14% active | Q92698;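 active = mean normalized replicate activity at least 40 and at least half of replicates scoring 40 or more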;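 also: 0% = median of neutral control wells and 100% = median of positive control wells; inhibitors cause a drop in the FAM fluorescence signal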
rRNA inh HTS: selective bacterial rRNA inhibition in E. coli. 350,000 tested, 1.6% active. GFP signal change (wild-type ribosome), % (concentration not given with the values). E. coli WT GFP vs humanized-ribosome RFP mutants, fluorescence, 24 h; hits give low values; DMSO median 0, no signal -100. AID 720706;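 active = significant combined selectivity score with lowered wild-type GFP, culture density cut under 30%, mutant RFP and density less affected; inactive = any of these conditions unmet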
Xi reactivation: reactivates the inactive X chromosome in mouse fibroblasts; activation, % at 7.58 µM; 360,000 tested, 0.055% active; XiGFP mouse fibroblasts, % GFP-positive cells imaging, 3 d; cells co-treated with 5-aza-dC sensitizer; scaled so ellipticine positive control = 100%; AID 743238;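 active = mean normalized replicate activation at least 10% and every replicate at or above 10%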;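 also: 0% = median of on-plate neutral control wells and 100% = ellipticine 6 µM median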
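Assay system: SV40-immortalized XiGFP fibroblast cells, line 68-5-11; buffer or medium: DMEM plus 5-aza-dC sensitizer; compound: one concentration, pinned; timing: compounds 3 days, fix/stain 15 min at room temperature; benchmarks: positive control ellipticine, 6 µM final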
RAD52 anneal inh: inhibitors of human RAD52 DNA annealing | inhibition, % at 18.7 µM | 360,000 tested, 0.46% active | P43351 | AID 651710 | recombinant RAD52 DNA annealing, FRET fluorescence;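 active = every replicate showing at least 50% inhibition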
Active calls of the source: *; x = no result given. Shown are actives, neighbours in structure and some others; about 2% of the full set was active somewhere.

SMILES | PglD DTNB | E-sel inducer | RAD54 branch | rRNA inh HTS | Xi reactivation | RAD52 anneal inh
C[C@@H]1CN([C@H](C)CO)C(=O)c2cc(NC(=O)Nc3ccc4c(c3)OCO4)ccc2O[C@H]1CN(C)S(=O)(=O)c1ccc(Cl)cc1 | 2.5 | 0.3 | 0.5 | -6.5 | 0.2 | -6.1
COc1ccc(/C=C/C(=O)NC(=S)NCC2CCCO2)cc1 (stereo unspecified) | x | x | x | 6.0 | 0.1 | -14.2
CC(C)C1C(c2ccccc2)N(C)C(c2ccccc2)CC1(O)c1ccccc1 (stereo unspecified) | 5.9 | x | -5.3 | -29.8* | x | -9.2
CCN(Cc1ccccc1)c1ccc(/C=N/NS(=O)(=O)c2ccc(C)c([N+](=O)[O-])c2)cc1 | x | -0.1 | x | -33.5* | -0.2 | -62.8
CC(C)(C)OC(=O)NCCc1nnc(SCc2ccccc2)o1 | -0.4 | x | -12.0 | 4.7 | 0.1 | -18.3
CN1C(=O)c2cc(NC(=O)Nc3ccc(Cl)cc3)ccc2OC[C@H]2O[C@@H](CC(=O)NCCN3CCCCC3)CC[C@H]21 | 0.5 | -0.2 | 14.8 | -1.2 | 0.0 | 41.4
O=C(N[C@H]1CC[C@@H](CCNS(=O)(=O)c2ccccc2)O[C@H]1CO)c1cnccn1 | 2.0 | -0.3 | 0.4 | 3.8 | -0.5 | -9.7
C/C(=N\NC(=O)C1CC1)c1ccc(Cl)cc1 | x | 120.6* | x | 9.0 | 0.1 | -6.8
O=C(c1ccncc1)N1C[C@@H]2[C@H](c3ccccc31)[C@@H](CO)N2C(=O)c1ccncc1 | -1.7 | -0.2 | -0.6 | 2.3 | 0.3 | -11.5
Cc1cccn2c(=O)c3cc(C(=O)NCc4ccco4)c(=N)n(CCOCCO)c3nc12 | 1.3 | x | 73.3* | x | x | x
Cc1cc(C)nc(NC(=O)/C=C/c2cccs2)c1 | -0.8 | x | 1.0 | -26.6* | x | -27.4
CC(NC(=O)C1CCN(S(=O)(=O)c2cccs2)CC1)c1cccc(Cl)c1 (stereo unspecified) | -1.0 | x | 3.5 | x | 0.2 | -9.9
CCCN(C)C[C@@H]1Oc2ncc(-c3cccc(C#N)c3)cc2C(=O)N([C@@H](C)CO)C[C@H]1C | 0.8 | -0.1 | -4.6 | x | 0.2 | -3.2
Cc1cc2c(SCc3ccccc3Cl)nc(N)nc2nc1C | 2.9 | 87.8* | -15.7 | 11.3 | 6.0 | -277.2
O=C(CSc1nc2ccc([N+](=O)[O-])cc2[nH]1)NCCc1ccccc1 | x | x | x | -27.5* | x | 4.7
C[C@H]1CN([C@@H](C)CO)S(=O)(=O)c2ccc(-c3ccc(C(=O)N(C)C)cc3)cc2O[C@H]1CN(C)C(=O)C1CCC1 | -1.2 | 0.0 | 6.6 | -7.6 | -0.9 | -6.1
C=CCn1cccc(C(=O)Nc2ccc(OC)cc2)c1=O | x | x | x | -12.0 | 0.0 | -12.3
N/C(Cc1ccc(Cl)cc1Cl)=N\OC(=O)c1ccccc1 | x | 0.2 | x | -30.6* | 0.4 | -6.0
C=CCOC(=O)c1cn(CC)c2nc(C)ccc2c1=O | -3.5 | 4.0 | 3.3 | -24.7* | -0.1 | -18.6
O=C(Nc1cccc(Cl)c1)Nc1nccs1 | 0.5 | x | -1.8 | x | x | x
CCCn1c(SCC(=O)Nc2ccccc2N2CCCCC2)nc2c1c(=O)n(C)c(=O)n2C | -0.6 | x | -7.1 | -29.1* | x | -15.8
NS(=O)(=O)c1ccc(CCNC(=O)c2cc([N+](=O)[O-])ccc2N2CCCCC2)cc1 | -2.7 | x | -3.6 | -17.1* | 0.0 | 1.5
CC(C)Nc1nc(NCCN2CCCC2)c2sc(-c3ccccc3)cc2n1 | -6.2 | 0.0 | 17.7 | 1.4 | 0.1 | 76.1*
CC(C)(C)Cc1nc2ccccc2n1CCc1ccccc1 | -1.0 | x | -11.6 | x | x | x
NC(=S)N/N=C/c1ccc(-c2cc(Cl)cc(Cl)c2)o1 | 0.3 | x | -12.6 | x | x | x

Bioassay records deposited in PubChem BioAssay by Broad Institute.
